Test results as given in publication PMC3384366 (International Journal of Nanomedicine, 2012).

How the values were obtained:
[1] = Oral pharmacokinetics of curcumin in plasma of freely mobile rats; assay type: in vivo, Male Sprague-Dawley rats; details: for AUC/dose: mean ± SEM, n = 4
Summary of the method: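 Male Sprague-Dawley rats (215 ± 10 g) had jugular catheters placed under pentobarbital (50 mg/kg ip) and were used freely moving one day later. They were dosed by gavage at 1 g/kg. Heparinized jugular blood was drawn from 15 to 480 min, and plasma was stored at −20°C. Samples were assayed by HPLC with an internal standard (425 nm; acetonitrile/10 mM phosphate pH 3.5). Noncompartmental analysis, n = 4.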

[2] = system: reverted rat gut sacs; test: Ex vivo curcumin absorption using reverted rat gut sacs; assay type: in vitro ADME, Male Sprague-Dawley rats; details: serosal fluid + sac tissue; 100 μg/mL, 60 minutes, 37°C; mean ± SE, n = 4
Summary of the method: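 Rats (210 ± 10 g) killed by i.p. urethane/α-chloralose overdose. Small intestine rinsed with 0.9% saline, split into duodenum, jejunum and ileum in 37°C TC-199 (pH 7.4), everted, and tied into ~2 cm medium-filled sacs. Sacs shaken at 37°C in TC-199 with added 100 μg/mL test compound or nanoformulation, 1 h. Serosal fluid and acetonitrile-homogenized tissue protein-precipitated with internal standard, then analysed by HPLC; amounts summed.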

[3] = Cumulative excretion of curcumin in feces and urine; assay type: in vivo, Male Sprague-Dawley rats; details: rat, oral, 1 g/kg; collected up to 72 hours
[4] = male, Sprague-Dawley, rat, plasma, po, 1 g/kg

AUC [1, 4]: 104 ng·h/mL
Cmax [1, 4]: 28 ± 10 ng/mL
Tmax [1, 4]: 45 min
Time for which curcumin could be detected in plasma after oral ingestion ([1]; rat plasma, oral, 1 g/kg (b48 prints 1 mg/kg)): 6 h
AUC/dose ([1]; rat plasma, oral, 1 g/kg): 0.0062 ± 0.003
AUC/dose ([1]; rat plasma, oral, 1 g/kg, listed as curcumin alone): 0.0062
Curcumin amount after incubation, duodenum [2]: 0.47 ± 0.04 µg
Curcumin amount after incubation, ileum [2]: 0.85 ± 0.02 µg
Curcumin amount after incubation, jejunum [2]: 1.01 ± 0.05 µg
Accumulated percentage of curcumin in urine [3]: ~0%
Accumulated percentage of unabsorbed curcumin in feces [3]: ~90%
Compound: COc1cc(/C=C/C(=O)CC(=O)/C=C/c2ccc(O)c(OC)c2)ccc1O [Curcumin]
